Test results reported in ChEMBL document CHEMBL1143874, “Diazen-1-ium-1,2-diolated and nitrooxyethyl nitric oxide donor ester prodrugs of anti-inflammatory (E)-2-(aryl)-3-(4-methanesulfonylphenyl)acrylic acids: synthesis, cyclooxygenase inhibition, and nitric oxide release studies” (Bioorg Med Chem, 2008).

Experiments:
[1] = tested on: Serum; test: Nitric oxide in rat serum at pH 7.4 in 37 degC after 1.5 hrs; assay type: ADME, cell-free; design: concentration or dose not given beside the values; settings: pH 7.4, 1.5 h
Outline: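 Test compound at 1.0 · 10^-2 mM in phosphate buffer pH 7.4 with 90 µL rat serum added, incubated 37 °C for 1.5 h. Nitrite measured by Griess reaction. % NO released is relative to a theoretical maximum of 2 mol NO/mol for diazeniumdiolates and 1 mol/mol for nitrooxyethyl esters. Mean of 3 measurements.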

[2] = Nitric oxide release in PBS at pH 7.4 in 37 degC after 1.5 hrs; assay type: functional; design: concentration or dose not given beside the values
Outline: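 Test compound at 1.0 · 10^-2 mM in phosphate buffer pH 7.4, incubated 37 °C for 1.5 h. Nitrite was quantified by Griess reaction. % NO released is relative to a theoretical maximum of 2 mol NO/mol for diazeniumdiolates, 1 mol/mol for nitrooxyethyl esters and 3 mol/mol for glycerol trinitrate. Mean of 3 measurements.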

[3] = Nitric oxide release in PBS in presence of 5 mM L-cysteine at pH 7.4 in 37 degC after 1.5 hrs; assay type: functional
Outline: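 Phosphate buffer pH 7.4 containing 5.0 mM L-cysteine, with test compound at 1.0 · 10^-2 mM, kept at 37 °C for 1.5 h. Nitrite was determined by Griess reaction. % NO released is relative to a theoretical maximum of 1 mol NO/mol for nitrooxyethyl esters. Mean of 3 measurements.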

[4] = target: T1, Prostaglandin G/H synthase 1 (Ovis aries, UniProt P05979); test: Inhibition of ovine COX1 by enzyme immunoassay
T1 sequence (P05979 whole entry): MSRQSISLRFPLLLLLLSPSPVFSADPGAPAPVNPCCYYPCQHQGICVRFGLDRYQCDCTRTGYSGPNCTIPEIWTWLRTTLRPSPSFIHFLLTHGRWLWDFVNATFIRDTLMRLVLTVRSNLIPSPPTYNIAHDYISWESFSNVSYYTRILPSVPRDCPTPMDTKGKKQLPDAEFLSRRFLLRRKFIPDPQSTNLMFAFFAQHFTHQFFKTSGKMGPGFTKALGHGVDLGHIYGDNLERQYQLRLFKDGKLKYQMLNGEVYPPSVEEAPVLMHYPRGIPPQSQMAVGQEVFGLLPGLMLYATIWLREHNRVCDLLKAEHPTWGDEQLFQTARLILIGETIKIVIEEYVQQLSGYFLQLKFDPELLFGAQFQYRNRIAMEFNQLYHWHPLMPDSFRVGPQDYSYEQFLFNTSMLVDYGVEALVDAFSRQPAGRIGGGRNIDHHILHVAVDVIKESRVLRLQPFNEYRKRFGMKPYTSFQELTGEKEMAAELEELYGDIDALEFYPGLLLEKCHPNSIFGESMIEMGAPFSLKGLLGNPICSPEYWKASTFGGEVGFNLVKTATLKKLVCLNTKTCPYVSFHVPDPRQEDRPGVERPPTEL

[5] = species on record: Ovis aries; test: Selectivity index, ratio of IC50 for ovine COX1 to IC50 for ovine COX2
Outline: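 Ovine COX-1 and COX-2 IC50s were measured by enzyme immunoassay kit. Deviation from the mean was <10%. The index is COX-1 IC50/COX-2 IC50.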

| Activity [1] [%] | IC50 [4] [nM] | Ratio IC50 [5] | SMILES | Activity [2] [%] | Activity [3] [%] |
| --- | --- | --- | --- | --- | --- |
| 85 |  |  | CN(CCO)/[N+]([O-])=N/[O-].[Na+] | 84.9 |  |
|  | 6200 |  | CS(=O)(=O)c1ccc(/C=C(/C(=O)OCCO[N+](=O)[O-])c2ccccc2)cc1 | 3 | 8.5 |
|  | 1500 | 0.5 | CS(=O)(=O)c1ccc(/C=C(/C(=O)O)c2ccccc2)cc1 |  |  |
| 76.2 |  |  | CC(=O)OCO/N=[N+](\[O-])N(C)CCOC(=O)/C(=C/c1ccc(S(C)(=O)=O)cc1)c1ccc(Br)cc1 | 3.5 |  |
| 83 |  |  | CC(=O)OCO/N=[N+](\[O-])N(C)CCOC(=O)/C(=C/c1ccc(S(C)(=O)=O)cc1)c1ccccc1 | 4.8 |  |
| 82.1 |  |  | CC(=O)OCO/N=[N+](\[O-])N(C)CCOC(=O)/C(=C/c1ccc(S(C)(=O)=O)cc1)c1ccc(F)cc1 | 3.6 |  |
| 77.6 |  |  | COc1ccc(/C(=C\c2ccc(S(C)(=O)=O)cc2)C(=O)OCCN(C)/[N+]([O-])=N/OCOC(C)=O)cc1 | 3.9 |  |
|  | 880 |  | CS(=O)(=O)c1ccc(/C=C(/C(=O)O)c2ccc(Br)cc2)cc1 |  |  |

Continued, compound first:

| SMILES | Activity [1] [%] | IC50 [4] [nM] | Ratio IC50 [5] | Activity [2] [%] | Activity [3] [%] |
| --- | --- | --- | --- | --- | --- |
| COc1ccc(/C(=C\c2ccc(S(C)(=O)=O)cc2)C(=O)OCCO[N+](=O)[O-])cc1 |  | 1100 |  | 1.4 | 9.2 |
| O=[N+]([O-])OCC(CO[N+](=O)[O-])O[N+](=O)[O-] |  |  |  | 2.8 | 10.1 |
| CS(=O)(=O)c1ccc(/C=C(/C(=O)OCCO[N+](=O)[O-])c2ccc(F)cc2)cc1 |  | 1600 |  | 3.3 | 7.6 |
| CS(=O)(=O)c1ccc(/C=C(/C(=O)OCCO[N+](=O)[O-])c2ccc(Br)cc2)cc1 |  | 370 |  | 1 | 10.1 |
| CS(=O)(=O)c1ccc(/C=C(/C(=O)O)c2ccc(F)cc2)cc1 |  | 400 |  |  |  |
| COc1ccc(/C(=C\c2ccc(S(C)(=O)=O)cc2)C(=O)O)cc1 |  | 31600 |  |  |  |
